Calls of active or inactive are those of the source. The calls are words filed in the database; no cut-off is given here.
Tests used:
Prolyl endopeptidase [1] = biological target: T1, Prolyl endopeptidase (Homo sapiens, UniProt P48147); experiment: Inhibition of prolyl oligopeptidase in human LN229 cell extracts assessed as blockade of Z-Gly-Pro-AMC substrate hydrolysis by fluorimetric assay
T1 sequence (P48147 whole entry): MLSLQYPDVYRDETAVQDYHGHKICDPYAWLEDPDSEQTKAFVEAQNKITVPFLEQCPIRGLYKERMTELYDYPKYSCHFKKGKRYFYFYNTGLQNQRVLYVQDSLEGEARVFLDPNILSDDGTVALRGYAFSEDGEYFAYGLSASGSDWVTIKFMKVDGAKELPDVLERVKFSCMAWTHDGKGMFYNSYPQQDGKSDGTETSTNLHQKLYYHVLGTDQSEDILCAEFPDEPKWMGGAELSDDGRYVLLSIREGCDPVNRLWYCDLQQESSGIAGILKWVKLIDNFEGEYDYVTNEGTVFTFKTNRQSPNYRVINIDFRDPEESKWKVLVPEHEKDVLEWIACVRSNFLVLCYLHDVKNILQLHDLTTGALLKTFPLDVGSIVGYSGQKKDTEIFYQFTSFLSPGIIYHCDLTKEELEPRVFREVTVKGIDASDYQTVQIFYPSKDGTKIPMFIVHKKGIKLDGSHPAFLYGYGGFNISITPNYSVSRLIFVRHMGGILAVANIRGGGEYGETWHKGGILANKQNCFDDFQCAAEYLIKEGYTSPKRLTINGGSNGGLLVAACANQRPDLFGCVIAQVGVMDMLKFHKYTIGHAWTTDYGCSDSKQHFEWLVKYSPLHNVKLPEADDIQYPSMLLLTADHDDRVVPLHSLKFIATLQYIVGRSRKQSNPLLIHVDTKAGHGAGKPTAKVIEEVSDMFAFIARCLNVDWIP

Prolyl endopeptidase [2] = biological target: T1, Prolyl endopeptidase; experiment: Inhibition of prolyl oligopeptidase in human HCEC cell extracts assessed as blockade of Z-Gly-Pro-AMC substrate hydrolysis by fluorimetric assay; format: cell-free
[3] = biological target: Dipeptidyl peptidase 4 (Homo sapiens) (UniProt P27487); experiment: Inhibition of DPP4 in human fibroblast extracts assessed as blockade of Gly-Pro-AMC substrate hydrolysis at 100 uM by fluorimetric assay
Sequence of Dipeptidyl peptidase 4 (Homo sapiens) (P27487 whole entry, looked up): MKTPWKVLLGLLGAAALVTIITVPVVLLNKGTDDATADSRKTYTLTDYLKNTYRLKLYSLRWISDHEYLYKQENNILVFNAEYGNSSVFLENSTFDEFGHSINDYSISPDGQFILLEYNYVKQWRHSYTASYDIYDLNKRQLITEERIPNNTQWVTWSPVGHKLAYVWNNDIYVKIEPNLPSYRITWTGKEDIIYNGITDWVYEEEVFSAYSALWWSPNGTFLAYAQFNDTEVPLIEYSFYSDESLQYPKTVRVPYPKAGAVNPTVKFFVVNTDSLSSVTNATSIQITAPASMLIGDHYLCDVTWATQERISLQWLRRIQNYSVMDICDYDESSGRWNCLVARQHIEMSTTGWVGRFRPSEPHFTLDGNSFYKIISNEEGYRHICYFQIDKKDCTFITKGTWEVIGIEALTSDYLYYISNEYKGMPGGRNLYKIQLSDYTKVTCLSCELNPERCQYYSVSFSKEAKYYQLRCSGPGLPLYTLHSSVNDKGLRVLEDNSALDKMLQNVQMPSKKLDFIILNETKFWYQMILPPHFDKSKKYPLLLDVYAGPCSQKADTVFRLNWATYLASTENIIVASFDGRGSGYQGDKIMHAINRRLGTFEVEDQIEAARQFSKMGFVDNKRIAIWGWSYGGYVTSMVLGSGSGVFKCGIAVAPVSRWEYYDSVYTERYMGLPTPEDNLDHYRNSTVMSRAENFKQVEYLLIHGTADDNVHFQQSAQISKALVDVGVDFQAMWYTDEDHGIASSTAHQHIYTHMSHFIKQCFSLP
Outline: (§1)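 Confluent human cells (glioblastoma LN18, LN229, LNZ308; brain endothelial HCEC; lung PO03 or skin PG98/5 fibroblasts) grown in DMEM with 4.5 g/L glucose and 10% FCS, then lysed in PBS (pH 7.2-7.4) containing 0.1% Triton X-100. Compound was diluted from methanol stock into water and preincubated 5-10 min at room temperature. Gly-Pro-AMC was then added. Duplicate wells.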

[4] = biological target: Dipeptidyl peptidase 4 (Homo sapiens) (UniProt P27487); experiment: Inhibition of DPP4 in intact human brain derived endothelial cells assessed as blockade of Gly-Pro-AMC substrate hydrolysis at 100 uM by fluorimetric assay; format: cell-based; settings: Endothelial cell
Outline: (§2)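 Confluent intact human glioblastoma (LN18, LN229, LNZ308), brain endothelial HCEC, or lung PO03 and skin PG98/5 fibroblast monolayers kept in PBS (pH 7.2-7.4) without detergent. Compound was diluted from methanol stock into water and preincubated 5-10 min at room temperature. Gly-Pro-AMC was then added and hydrolysis read by fluorescence. Duplicate wells.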

[5] = biological target: Dipeptidyl peptidase 4 (Homo sapiens) (UniProt P27487); experiment: Inhibition of DPP4 in intact human fibroblasts assessed as blockade of Gly-Pro-AMC substrate hydrolysis at 100 uM by fluorimetric assay; outline: as §2
Prolyl endopeptidase [6] = biological target: T1, Prolyl endopeptidase; experiment: Inhibition of prolyl oligopeptidase in intact human LNZ308 cells assessed as blockade of Z-Gly-Pro-AMC substrate hydrolysis by fluorimetric assay; format: cell-based
[7] = biological target: Dipeptidyl peptidase 4 (Homo sapiens) (UniProt P27487); experiment: Inhibition of DPP4 in intact human astrocyte derived cells assessed as blockade of Gly-Pro-AMC substrate hydrolysis at 100 uM by fluorimetric assay; outline: as §2
Prolyl endopeptidase [8] = biological target: T1, Prolyl endopeptidase; experiment: Inhibition of prolyl oligopeptidase in human LNZ308 cell extracts assessed as blockade of Z-Gly-Pro-AMC substrate hydrolysis by fluorimetric assay
[9] = biological target: Dipeptidyl peptidase 4 (Homo sapiens) (UniProt P27487); experiment: Inhibition of DPP4 in human astrocyte derived cell extracts assessed as blockade of Gly-Pro-AMC substrate hydrolysis at 100 uM by fluorimetric assay; outline: as §1
[10] = biological target: Dipeptidyl peptidase 4 (Homo sapiens) (UniProt P27487); experiment: Inhibition of DPP4 in human brain derived endothelial cell extracts assessed as blockade of Gly-Pro-AMC substrate hydrolysis at 100 uM by fluorimetric assay; format: cell-free; outline: as §1
Prolyl endopeptidase [11] = biological target: T1, Prolyl endopeptidase; experiment: Inhibition of prolyl oligopeptidase in intact human HCEC cells assessed as blockade of Z-Gly-Pro-AMC substrate hydrolysis by fluorimetric assay; format: cell-based
Prolyl endopeptidase [12] = biological target: T1, Prolyl endopeptidase; experiment: Inhibition of prolyl oligopeptidase in intact human LN229 cells assessed as blockade of Z-Gly-Pro-AMC substrate hydrolysis by fluorimetric assay; format: cell-based
[13] = biological target: T2, Prolyl endopeptidase (Homo sapiens) (UniProt P48147); experiment: Inhibition of prolyl oligopeptidase in human brain derived endothelial cell extracts assessed as blockade of Z-Gly-Pro-AMC substrate hydrolysis at 100 uM by fluorimetric assay; format: cell-free
T2 sequence (whole entry): T1 sequence (P48147 whole entry)
Outline: (§3)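 Confluent human glioblastoma (LN18, LN229, LNZ308), brain endothelial HCEC, or lung PO03 and skin PG98/5 fibroblasts extracted in PBS with 0.1% Triton X-100. Compound was diluted from methanol stock into water and preincubated 5-10 min at room temperature. Z-Gly-Pro-AMC was then added and read by fluorescence. Duplicate wells.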

[14] = biological target: T2, Prolyl endopeptidase (Homo sapiens); experiment: Inhibition of prolyl oligopeptidase in intact human fibroblasts assessed as blockade of Z-Gly-Pro-AMC substrate hydrolysis at 100 uM by fluorimetric assay
Outline: (§4)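 Intact confluent human glioblastoma (LN18, LN229, LNZ308), brain endothelial HCEC, or lung PO03 and skin PG98/5 fibroblast monolayers in PBS (pH 7.2-7.4), cells grown beforehand in DMEM with 10% FCS. Compound was diluted from methanol stock into water and preincubated 5-10 min at room temperature. Z-Gly-Pro-AMC was then added and read fluorimetrically. Duplicate wells.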

[15] = biological target: T2, Prolyl endopeptidase (Homo sapiens); experiment: Inhibition of prolyl oligopeptidase in human fibroblast extracts assessed as blockade of Z-Gly-Pro-AMC substrate hydrolysis at 100 uM by fluorimetric assay; outline: as §3
[16] = biological target: T2, Prolyl endopeptidase (Homo sapiens); experiment: Inhibition of prolyl oligopeptidase in intact human brain derived endothelial cells assessed as blockade of Z-Gly-Pro-AMC substrate hydrolysis at 100 uM by fluorimetric assay; format: cell-based; settings: Endothelial cell; outline: as §4
[17] = biological target: T2, Prolyl endopeptidase (Homo sapiens); experiment: Inhibition of prolyl oligopeptidase in human astrocyte derived cell extracts assessed as blockade of Z-Gly-Pro-AMC substrate hydrolysis at 100 uM by fluorimetric assay; outline: as §3
[18] = biological target: T2, Prolyl endopeptidase (Homo sapiens); experiment: Inhibition of prolyl oligopeptidase in intact human astrocyte derived cells assessed as blockade of Z-Gly-Pro-AMC substrate hydrolysis at 100 uM by fluorimetric assay; outline: as §4

Compound	IC50 (Prolyl endopeptidase [1]) [nM]	IC50 (Prolyl endopeptidase [2]) [nM]	inhibition [3]	inhibition [4]	inhibition [5]	IC50 (Prolyl endopeptidase [6]) [nM]	inhibition [7]	IC50 (Prolyl endopeptidase [8]) [nM]	inhibition [9]	inhibition [10]	IC50 (Prolyl endopeptidase [11]) [nM]	IC50 (Prolyl endopeptidase [12]) [nM]	inhibition [13]	inhibition [14]	inhibition [15]	inhibition [16]	inhibition [17]	inhibition [18]
N#C[C@@H]1CS[C@H]2C[C@@H](NC(=O)OCc3ccccc3)C(=O)N12	500	700	inactive	inactive	inactive	2500	inactive	200	inactive	inactive	1300	2000						
N#C[C@H]1CS[C@@H]2C[C@@H](NC(=O)OCc3ccccc3)C(=O)N12			inactive	inactive	inactive		inactive		inactive	inactive			> 50%	inactive	10%	10%	10%	inactive
N#CC1CCCCN1C(=O)CNC(=O)OCc1ccccc1 (racemic)			inactive	inactive	inactive		inactive		inactive	inactive			10%	inactive	10%	inactive	> 50%	10%
NC(=O)[C@@H]1CS[C@H]2C[C@@H](NC(=O)OCc3ccccc3)C(=O)N21			inactive	inactive	inactive		inactive		inactive	inactive			inactive	inactive	inactive	inactive	inactive	inactive
N#C[C@@H]1CO[C@H]2C[C@H](NC(=O)OCc3ccccc3)C(=O)N12			inactive	inactive	inactive		inactive		inactive	inactive			inactive	10%	10%	inactive	inactive	inactive
N#C[C@H]1CS[C@@H]2C[C@H](NC(=O)OCc3ccccc3)C(=O)N12			inactive	inactive	inactive		inactive		inactive	inactive			10%	inactive	inactive	inactive	10%	inactive
N#C[C@@H]1CS[C@H]2CC[C@@H](NC(=O)OCc3ccccc3)C(=O)N12			inactive	inactive	inactive		inactive		inactive	inactive			> 50%	> 50%	> 50%	> 50%	> 50%	> 50%
CC(C)(C)OC(=O)N1CCC[C@H]1C#N			inactive	inactive	inactive		inactive		inactive	inactive			inactive	inactive	inactive	inactive	inactive	inactive
C[C@H]1O[C@H]2C[C@H](NC(=O)OCc3ccccc3)C(=O)N2[C@@H]1C#N			inactive	inactive	inactive		inactive		inactive	inactive			10%	inactive	inactive	10%	10%	inactive
N#C[C@@H]1CS[C@H]2CC[C@H](NC(=O)OCc3ccccc3)C(=O)N12			inactive	inactive	inactive		inactive		inactive	inactive			> 50%	> 50%	> 50%	10%	> 50%	> 50%
C[C@H]1O[C@H]2C[C@@H](NC(=O)OCc3ccccc3)C(=O)N2[C@@H]1C#N			inactive	inactive	inactive		inactive		inactive	inactive			10%	inactive	inactive	10%	10%	inactive
N#C[C@@H]1CS[C@H]2C[C@H](NC(=O)OCc3ccccc3)C(=O)N12			inactive	inactive	inactive		inactive		inactive	inactive			> 50%	10%	10%	10%	10%	inactive
COC(=O)[C@@H]1CS[C@H]2C[C@@H](NC(=O)OCc3ccccc3)C(=O)N21			inactive	inactive	inactive		inactive		inactive	inactive			inactive	10%	10%	inactive	inactive	inactive

Source: ChEMBL document CHEMBL1153716, “Constrained peptidomimetics reveal detailed geometric requirements of covalent prolyl oligopeptidase inhibitors” (J Med Chem, 2009)
